Data as given in ChEMBL document CHEMBL3352743, “Chemically accessible hsp90 inhibitor that does not induce a heat shock response” (ACS Med Chem Lett, 2014).
Values after ≈ are worked out from the molar mass of the structure shown. Active and inactive are the calls of the source. The calls are words filed in the database; no cut-off is given here. Peptide text beside a SMILES is read from it.

Tests used:
[1] = Cytotoxicity against human MIAPaCa2 cells after 72 hrs by CCK8 assay; type: functional, cell-based; details: MIA PaCa-2, 72 h
[2] = Cytotoxicity against human HCT116 cells after 72 hrs by CCK8 assay; type: functional, cell-based; details: HCT-116, 72 h
[3] = Solubility in 80% EtOH/20% water; type: physicochemical
[4] = molecular target: Heat shock protein HSP 90-beta (Oryctolagus cuniculus) (UniProt P30947); assay: Inhibition of HSP90 in rabbit reticulocyte lysates at 5 uM pre-incubated for 2 hrs by firefly luciferase protein re-folding assay
Heat shock protein HSP 90-beta (Oryctolagus cuniculus), sequence (P30947 whole entry): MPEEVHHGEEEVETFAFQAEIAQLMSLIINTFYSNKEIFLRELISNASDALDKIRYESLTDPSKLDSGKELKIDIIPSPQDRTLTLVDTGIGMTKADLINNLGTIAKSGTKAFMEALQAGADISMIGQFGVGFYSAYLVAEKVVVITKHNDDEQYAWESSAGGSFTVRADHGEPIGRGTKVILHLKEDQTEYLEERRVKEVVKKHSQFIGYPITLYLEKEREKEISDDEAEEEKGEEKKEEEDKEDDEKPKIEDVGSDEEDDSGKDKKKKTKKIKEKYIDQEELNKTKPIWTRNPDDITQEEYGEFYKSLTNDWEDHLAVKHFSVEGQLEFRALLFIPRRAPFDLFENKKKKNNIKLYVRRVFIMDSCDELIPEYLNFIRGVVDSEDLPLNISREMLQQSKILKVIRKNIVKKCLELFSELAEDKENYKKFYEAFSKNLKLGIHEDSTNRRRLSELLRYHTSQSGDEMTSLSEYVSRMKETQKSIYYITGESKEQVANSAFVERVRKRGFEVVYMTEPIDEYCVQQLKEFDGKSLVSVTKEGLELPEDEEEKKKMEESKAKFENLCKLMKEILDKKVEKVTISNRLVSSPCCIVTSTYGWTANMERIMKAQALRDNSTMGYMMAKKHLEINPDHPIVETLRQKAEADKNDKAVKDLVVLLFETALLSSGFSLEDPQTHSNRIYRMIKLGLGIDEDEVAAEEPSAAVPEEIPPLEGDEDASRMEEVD

[5] = Induction of heat shock response in human HCT116 cells assessed as HSF1 protein expression at IC50 level by western blotting method relative to untreated control; type: cell-based; details: hct-116
[6] = Induction of heat shock response in human HCT116 cells assessed as HSP27 protein expression at IC50 level by western blotting method relative to untreated control; type: cell-based; details: hct-116
[7] = Induction of heat shock response in human MIAPaCa2 cells assessed as HSP40 protein expression at IC50 level by western blotting method relative to untreated control; type: cell-based; details: mia paca-2
[8] = molecular target: Heat shock protein HSP 90-beta (Oryctolagus cuniculus) (UniProt P30947); details: 100 nM
[9] = Induction of heat shock response in human HCT116 cells assessed as HSP40 protein expression at IC50 level by western blotting method relative to untreated control; type: cell-based; details: hct-116
HCT-116 [10] = assay: Induction of apoptosis in human HCT116 cells assessed as caspase 3/7 activation at 1000 nM after 24 hrs by luminometry; type: functional
[11] = Induction of heat shock response in human MIAPaCa2 cells assessed as HSP90 protein expression at IC50 level by western blotting method relative to untreated control; type: cell-based; details: mia paca-2
Method in brief: (§1)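 MiaPaCa-2 cells, run alongside HCT-116, treated with compound at the line's level and also at 10-fold above it. Western blotting measured HSF1, hsp90, hsp70, hsp40 and hsp27 protein levels, quantified as fold change versus untreated control.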

HCT-116 [12] = assay: Induction of apoptosis in human HCT116 cells at 1000 nM after 24 hrs by annexin V and 7-AAD staining based flow cytometry; type: functional
[13] = Induction of heat shock response in human HCT116 cells assessed as HSP90 protein expression at IC50 level by western blotting method relative to untreated control; type: cell-based; details: hct-116
[14] = Induction of heat shock response in human MIAPaCa2 cells assessed as HSF1 protein expression at IC50 level by western blotting method relative to untreated control; type: cell-based; details: mia paca-2
[15] = Induction of heat shock response in human HCT116 cells assessed as HSP70 protein expression at IC50 level by western blotting method relative to untreated control; type: cell-based; details: hct-116
MIA PaCa-2 [16] = assay: Induction of apoptosis in human MIAPaCa2 cells assessed as caspase 3/7 activation at 1000 nM after 24 hrs by luminometry; type: functional
[17] = Induction of heat shock response in human MIAPaCa2 cells assessed as HSP27 protein expression at IC50 level by western blotting method relative to untreated control; type: cell-based; details: mia paca-2; method in brief: as §1
[18] = Induction of heat shock response in human MIAPaCa2 cells assessed as HSP70 protein expression at IC50 level by western blotting method relative to untreated control; type: cell-based; details: mia paca-2
HCT-116 [19] = assay: Induction of cell cycle arrest in human HCT116 cells assessed as accumulation at G0/G1 phase at 5 uM after 24 hrs by propidium iodide staining based cytometry; type: functional
[20] = molecular target: Heat shock protein HSP 90-beta (Oryctolagus cuniculus) (UniProt P30947); assay: Inhibition of HSP90 in rabbit reticulocyte lysates at 5 uM […] by firefly luciferase protein re-folding assay; details: in the assay text read “2 hrs” for “5 hrs”
Method in brief: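 Denatured firefly luciferase incubated for 2 h in rabbit reticulocyte lysate pretreated with compound. Refolding read as luciferase activity relative to control. Mean ± SEM, n = 3.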

[21] = Reduction in HSF1 protein expression in human HCT116 cells at IC50 level by western blotting method; type: functional, cell-based; details: HCT-116
[22] = Reduction in HSP90 protein expression in human HCT116 cells at IC50 level by western blotting method; type: functional, cell-based; details: HCT-116
[23] = Reduction in HSP70 protein expression in human HCT116 cells at IC50 level by western blotting method; type: functional, cell-based; details: HCT-116
[24] = Reduction in HSP27 protein expression in human HCT116 cells at 50 uM by western blotting method relative to untreated control; type: functional, cell-based; details: HCT-116
[25] = Reduction in HSP27 protein expression in human MIAPaCa2 cells at 50 uM by western blotting method relative to untreated control; type: functional, cell-based; details: MIA PaCa-2
[26] = Reduction in HSP40 protein expression in human HCT116 cells at 50 uM by western blotting method relative to untreated control; type: functional, cell-based; details: HCT-116
[27] = Reduction in HSP70 protein expression in human MIAPaCa2 cells at 50 uM by western blotting method relative to untreated control; type: functional, cell-based; details: MIA PaCa-2
MIA PaCa-2 [28] = assay: Induction of apoptosis in human MIAPaCa2 cells assessed as caspase 3/7 activation at 50 uM after 24 hrs by luminometry; type: functional
MIA PaCa-2 [29] = assay: Induction of cell cycle arrest in human MIAPaCa2 cells assessed as accumulation at G0/G1 phase at 5 uM after 24 hrs by propidium iodide staining based cytometry; type: functional
[30] = Reduction in HSP90 protein expression in human MIAPaCa2 cells at 50 uM by western blotting method relative to untreated control; type: functional, cell-based; details: MIA PaCa-2
[31] = Reduction in HSP40 protein expression in human HCT116 cells at IC50 level by western blotting method; type: functional, cell-based; details: HCT-116
[32] = Reduction in HSF1 protein expression in human MIAPaCa2 cells at 50 uM by western blotting method relative to untreated control; type: functional, cell-based; details: MIA PaCa-2
[33] = Reduction in HSP40 protein expression in human MIAPaCa2 cells at 50 uM by western blotting method relative to untreated control; type: functional, cell-based; details: MIA PaCa-2
[34] = Reduction in HSF1 protein expression in human HCT116 cells at 50 uM by western blotting method relative to untreated control; type: functional, cell-based; details: HCT-116
[35] = Reduction in HSP70 protein expression in human HCT116 cells at 50 uM by western blotting method relative to untreated control; type: functional, cell-based; details: HCT-116
[36] = Reduction in HSP27 protein expression in human MIAPaCa2 cells at IC50 level by western blotting method; type: functional, cell-based; details: MIA PaCa-2
[37] = Reduction in HSP90 protein expression in human MIAPaCa2 cells at IC50 level by western blotting method; type: functional, cell-based; details: MIA PaCa-2
HCT-116 [38] = assay: Induction of apoptosis in human HCT116 cells at 50 uM after 24 hrs by annexin V and 7-AAD staining based flow cytometry; type: functional
[39] = Reduction in HSF1 protein expression in human MIAPaCa2 cells at IC50 level by western blotting method; type: functional, cell-based; details: MIA PaCa-2
[40] = Reduction in HSP90 protein expression in human HCT116 cells at 50 uM by western blotting method relative to untreated control; type: functional, cell-based; details: HCT-116
HCT-116 [41] = assay: Induction of apoptosis in human HCT116 cells assessed as caspase 3/7 activation at 50 uM after 24 hrs by luminometry; type: functional
[42] = Reduction in HSP27 protein expression in human HCT116 cells at IC50 level by western blotting method; type: functional, cell-based; details: HCT-116
[43] = Reduction in HSP70 protein expression in human MIAPaCa2 cells at IC50 level by western blotting method; type: functional, cell-based; details: MIA PaCa-2
[44] = Reduction in HSP40 protein expression in human MIAPaCa2 cells at IC50 level by western blotting method; type: functional, cell-based; details: MIA PaCa-2
[45] = 80% EtOH/20% water, read-out: solubility

With `CC(C)C[C@@H]1NC(=O)[C@H](C(C)C)N(C)C(=O)[C@@H](CC(C)C)NC(=O)[C@@H](Cc2ccncc2)NC(=O)[C@@H](C(c2ccccc2)c2ccccc2)NC1=O` the IC50 [1] was 18.5 µM and the IC50 [2] was 15.7 µM.
For `CC(C)C[C@@H]1NC(=O)[C@H](C(C)C)N(C)C(=O)[C@@H](CC(C)C)NC(=O)[C@@H](Cc2c[nH]c3ccccc23)NC(=O)[C@@H](C(c2ccccc2)c2ccccc2)NC1=O`, the IC50 [1] was 4.5 µM, the IC50 [2] was 3.9 µM and the solubility [3, 45] was 1900 µg/mL (≈ 2.54 mM).
Work on `CC(C)C[C@@H]1NC(=O)[C@H](C(C)C)N(C)C(=O)[C@@H](CC(C)C)NC(=O)[C@@H](Cc2ccccc2)NC(=O)[C@@H]([C@H](OCc2ccccc2)c2ccccc2)NC1=O` (HELM PEPTIDE1{L.[O=C([C@H](N[*:1])[C@H](OCc1ccccc1)c1ccccc1)[*:2]].[dF].[dL].[meV]}$PEPTIDE1,PEPTIDE1,1:R1-5:R2$$$V2.0) yielded an inhibition [4] of 25%, an IC50 [1] of 7.8 µM and an IC50 [2] of 7.4 µM. It also gave a solubility [3, 45] of 5200 µg/mL (≈ 7.03 mM).
For `C=CCNC1=C2C[C@@H](C)C[C@H](OC)[C@H](O)[C@@H](C)/C=C(\C)[C@H](OC(N)=O)[C@@H](OC)/C=C\C=C(/C)C(=O)NC(=CC1=O)C2=O` [TANESPIMYCIN], the “fold change (FC)” value [5] was 2, the “fold change (FC)” value [6] was 2 and the “fold change (FC)” value [7] was 2. For the same molecule, the inhibition [8] was 17%, the “fold change (FC)” value [9] was 2 and the “fold change (FC)” value (HCT-116 [10]) was 2. The “fold change (FC)” value [11] was 2, the Activity (HCT-116 [12]) was 25% and the “fold change (FC)” value [13] was 2. For the same molecule, the “fold change (FC)” value [14] was 2, the “fold change (FC)” value [15] was 2 and the “fold change (FC)” value (MIA PaCa-2 [16]) was 2. For the same molecule, the “fold change (FC)” value [17] was 2 and the “fold change (FC)” value [18] was 2.
In the case of `CC(C)C[C@@H]1NC(=O)[C@H](C(C)C)N(C)C(=O)[C@@H](CC(C)C)NC(=O)[C@@H](Cc2cscn2)NC(=O)[C@@H](C(c2ccccc2)c2ccccc2)NC1=O` (HELM PEPTIDE1{L.[O=C([C@H](N[*:1])C(c1ccccc1)c1ccccc1)[*:2]].[O=C([C@@H](Cc1cscn1)N[*:1])[*:2]].[dL].[meV]}$PEPTIDE1,PEPTIDE1,1:R1-5:R2$$$V2.0), the Activity (HCT-116 [19]) is reported as “Active”, the inhibition [20] is reported as 42% and the inhibition [21] is reported as “Active”. For the same molecule, the inhibition [22] was “Active”, the inhibition [23] was “Active” and the fold change (FC) [24] was 2. The fold change (FC) [25] was 2, the fold change (FC) [26] was 2 and the fold change (FC) [27] was 2. The IC50 [1] was 5.5 µM, the “fold change (FC)” value (MIA PaCa-2 [28]) was 4 and the Activity (MIA PaCa-2 [29]) was “Active”. The fold change (FC) [30] was 2, the inhibition [31] was “Active” and the fold change (FC) [32] was 2. It also gave a fold change (FC) [33] of 2, an IC50 [2] of 5 µM and a fold change (FC) [34] of 2. For the same molecule, the fold change (FC) [35] was 2, the inhibition [36] was “Active” and the inhibition [37] was “Active”. The Activity (HCT-116 [38]) was 75%, the solubility ([3]; buffer) was 9500 µg/mL (≈ 13.3 mM) and the inhibition [39] was “Active”. The fold change (FC) [40] was 2, the “fold change (FC)” value (HCT-116 [41]) was 4 and the inhibition [42] was “Active”. For the same molecule, the inhibition [43] was “Active” and the inhibition [44] was “Active”.
